Compounds with a hit are over-represented: about 3.1% of the library has one in this group of screens.
UBC13 inh – blocks human UBC13 polyubiquitin chain formation; TR-FRET; actives 0.47% (n = 330,000); P61088; inhibition, % at 20 µM; in the data active = inhibition above about 45%, passing the limit was not always enough
Target sequence (P61088 whole entry, looked up): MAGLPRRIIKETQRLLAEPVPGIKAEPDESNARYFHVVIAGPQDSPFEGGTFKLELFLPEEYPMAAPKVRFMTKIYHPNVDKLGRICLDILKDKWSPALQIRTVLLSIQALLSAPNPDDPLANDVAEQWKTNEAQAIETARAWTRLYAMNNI
SENP8 block-1 – blocks the human protease SENP8; Q96LD8; actives 1.2% (n = 330,000); inhibition, % at 10 µM; purified SENP8, Z-RLRGG-aminoluciferin cleavage, luminescence; AID 2540; in the data active = inhibition above about 50%
Target sequence (Q96LD8 whole entry, looked up): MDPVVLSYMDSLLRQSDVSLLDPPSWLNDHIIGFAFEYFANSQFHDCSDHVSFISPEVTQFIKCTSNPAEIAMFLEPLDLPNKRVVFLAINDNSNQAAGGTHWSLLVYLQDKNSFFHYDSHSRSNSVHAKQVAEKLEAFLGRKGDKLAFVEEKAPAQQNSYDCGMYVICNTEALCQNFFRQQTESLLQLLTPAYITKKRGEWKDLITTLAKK
SENP7 inh – inhibitors of human SENP7 protease. actives 1.5% (n = 330,000). AID 434973. inhibition, % at 5 µM. Q9BQF6. recombinant SENP7, Z-RLRGG-aminoluciferin luminescence, 40 min;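 active = inhibition above about 50% at the single test dose, limit read from the data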;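 also: plate controls were DMSO with enzyme for no effect and no enzyme buffer wells for full effect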
SENP6 inh – SENP6 protease inhibition | Q9GZR1 | Recombinant SENP6 catalytic domain, aminoluciferin luminescence | inhibition, % at 10 µM | actives 1.8% (n = 330,000);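 active = inhibition above about 50% at the single tested dose, limit read from the data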;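 also: plate controls were DMSO wells with enzyme for no effect and DMSO wells lacking enzyme for full effect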
SENP8 block-2 – SENP8 (human) protease inhibition; Q96LD8; recombinant SENP8, Nedd8 substrate fluorescence; inhibition, % at 20 µM; actives 0.64% (n = 360,000); AID 602440; in the data active = inhibition mostly above about 40%, no sharp cut-off; inactive = mostly below about 27%
Apaf-1 inh – blocks human Apaf-1 apoptosome activity | actives 0.71% (n = 330,000) | AID 489030 | reconstituted apoptosome caspase-3 activity, DEVD-Rh110 fluorescence | O14727 | inhibition, % at 20 µM; active = inhibition of at least 40% at 20 µM;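 also: plate controls were DMSO wells for no effect and DEVD-CHO caspase inhibitor wells for full effect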
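Material: reconstituted apoptosome with Apaf-1, cytochrome c, caspase-9, procaspase-3, dATP; medium: pH 7.5 Hepes buffer with CHAPS, BSA, DTT; also added: cytochrome c and DEVD-Rh110 substrate; timing: 30 min plus 50 min, RT; signal: Rh110 fluorescence intensity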
SENP8 conf – human SENP8 inhibition, confirmed; shares compounds with SENP7 inh; inhibition, % at 12.5 µM; Recombinant SENP8, Z-RLRGG-aminoluciferin luminescence, 60 min; actives 40% (n = 6,200);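 active = mean inhibition across replicates above about 50%, limit read from the data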
SENP6 confirm – confirmation of human SENP6 protease inhibitors; shares compounds with SENP7 inh; recombinant SENP6, Z-RLRGG-aminoluciferin luminescence; inhibition, % at 12.5 µM; actives 58% (n = 6,200); AID 488915
SENP7 confirm – human SENP7 inhibition, confirmed; shares compounds with SENP7 inh; AID 488917; actives 69% (n = 6,200); recombinant SENP7, Z-RLRGG-aminoluciferin luminescence, 40 min; inhibition, % at 12.5 µM
Casp3 select – caspase-3 inhibition (SENP selectivity assay) | purified caspase-3, Z-DEVD-aminoluciferin luminescence, 60 min | shares compounds with SENP7 inh | AID 488918 | inhibition, % at 12.5 µM | actives 60% (n = 6,200);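 active = mean inhibition above about 50%, limit read from the data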;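 also: plate controls were enzyme with DMSO for no effect and wells without caspase-3 for full effect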
SENP luc ctr – interferes with luciferase luminescence in SENP counter-screen; inhibition, % at 12.5 µM; shares compounds with SENP7 inh; actives 39% (n = 6,200); Pre-incubated SENP8/Z-RLRGG-aminoluciferin, luciferase luminescence interference;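 active = mean inhibition above about 50% when retested at one dose, limit read from the data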;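 also: plate controls were DMSO wells with completed reaction for no effect and substrate without enzyme for full effect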
An asterisk follows results filed as active; / = no result given.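 The calls were made as follows, unless noted: active = mean inhibition above about 50% in the one-dose retest (limit read from the data); inactive = the rest.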

SMILES	UBC13 inh	SENP8 block-1	SENP7 inh	SENP6 inh	SENP8 block-2	Apaf-1 inh	SENP8 conf	SENP6 confirm	SENP7 confirm	Casp3 select	SENP luc ctr
c1cnc2ccc(-c3ccc4ncccc4c3)cc2c1	4	55*	32	77*	-112	6	72*	71*	87*	65*	76*
Cc1oc2ccc(OCc3ccc(F)cc3Cl)cc2c1C(=O)O	-2	20	10	24	6	-10	/	/	/	/	/
CCOC(=O)c1ccc(N/C=C/C(=O)c2ccccc2)cc1	4	84*	95*	93*	-469	14	13	57*	24	67*	9
O=C(Nc1ccc2c(c1)OCCO2)c1cccc(Cl)c1	-2	77*	85*	87*	14	11	7	86*	97*	85*	86*
N#Cc1ccsc1NC(=O)CCc1ccccc1	4	60*	70*	23	8	-5	14	28	68*	53*	47
COc1cc(/C=C/C(=O)OCC(=O)Nc2ccc3[nH]c(=O)[nH]c3c2)ccc1OC(F)F	/	/	/	/	8	/	/	/	/	/	/
Cc1cc(F)ccc1Oc1cc(NN2CCCCC2)c([N+](=O)[O-])cc1[N+](=O)[O-]	-2	-13	-15	-18	31	13	/	/	/	/	/
Cc1cc(C)c(C)c(S(=O)(=O)NCc2ccc(C(=O)N3CCCC3)cc2)c1C	1	8	-13	-9	2	1	/	/	/	/	/
O=C1c2ccccc2C(=O)N1CCSc1ccccc1	3	8	41	60*	20	2	26	25	72*	50	48
Cc1ccc2sc(N(CCCN(C)C)C(=O)c3ccc(S(=O)(=O)N(C)Cc4ccccc4)cc3)nc2c1C	39	-13	-12	-10	24	32	/	/	/	/	/
CC(C)C1COC(c2cccc3ccccc23)=N1 (stereo not drawn)	7	89*	92*	96*	7	13	60*	92*	100*	85*	48
CCOC(=O)c1sc(NNC(=O)c2ccc(C)cc2)nc1C	-5	-4	-10	-18	5	-9	/	/	/	/	/
CC(=O)Nc1ccc(-c2ccnc3c2CC(C(=O)NCc2ccco2)O3)cc1 (stereo not drawn)	/	/	/	/	-4	/	/	/	/	/	/
CCCCOCCCNC(=O)CN1C(=O)c2ccccc2C1=O	6	4	88*	-27	12	-12	-1	0	-1	-1	-4
O=C(Nc1ccccc1)Nc1ccc2snnc2c1	6	38	62*	62*	-1	-2	56*	54*	77*	39	63*
O=C(Nc1ccc2c(c1)[C@@H]1C[C@@H](CC(=O)N3CCOCC3)O[C@@H](CO)[C@@H]1O2)NC1CCCC1	/	/	/	/	6	/	/	/	/	/	/
COc1ccc(S(=O)(=O)N2CCC3CC2c2cc(N4CCOCC4)ccc23)cc1 (stereo not drawn)	/	/	/	/	6	/	/	/	/	/	/
Cc1csc(N/N=C/c2ccc(O)c([N+](=O)[O-])c2)n1	-26	55*	25	69*	12	10	12	89*	50	3	2
O=C(O)c1[nH]c(-c2ccccc2)c2c1C(=O)N(C1CC1)C2=O	/	/	/	/	-122	/	/	/	/	/	/
Cc1ccc(NC(=O)C2(C)CCN2CCc2ccccc2)cc1 (stereo not drawn)	/	/	/	/	13	/	/	/	/	/	/
COc1ccc([C@@H]2CC(=O)c3c(O)cc(O)cc3O2)cc1O	-4	15	4	28	3	-15	/	/	/	/	/
CC(=O)Oc1ccc(/C=C/c2nc3ccccc3c(=O)o2)cc1	-1	95*	99*	96*	-134	10	74*	79*	55*	68*	50

Assay outcomes deposited in PubChem BioAssay by Sanford-Burnham Center for Chemical Genomics.
